Reference: ChEMBL document CHEMBL5661979, “Pharmacological inhibition of BMK1 suppresses tumor growth through promyelocytic leukemia protein” (Cancer Cell, 2010)
The source made the active and inactive calls. No cut-off for these calls is given here.

What was measured:
[1] = Inhibition of SRC/FYN/YES in human HeLa cells lysate pre incubated for 15 mins followed by ATP acyl phosphate probe addition and measured after 10 mins by LC-MS/MS analysis; type: subcellular
[2] = molecular target: EKC/KEOPS complex subunit TP53RK (Homo sapiens, UniProt Q96S44); test: Inhibition of PRPK in human HeLa cells lysate pre incubated for 15 mins followed by ADP acyl phosphate probe addition and measured after 10 mins by LC-MS/MS analysis; type: subcellular
Chain of EKC/KEOPS complex subunit TP53RK (Q96S44 whole entry, one chain of several): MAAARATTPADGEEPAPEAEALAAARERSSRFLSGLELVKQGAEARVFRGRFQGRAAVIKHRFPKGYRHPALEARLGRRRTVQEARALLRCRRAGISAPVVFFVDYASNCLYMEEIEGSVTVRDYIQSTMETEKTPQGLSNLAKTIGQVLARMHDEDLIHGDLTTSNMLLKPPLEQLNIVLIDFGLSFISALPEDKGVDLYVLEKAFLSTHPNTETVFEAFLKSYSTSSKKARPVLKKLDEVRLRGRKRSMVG

[3] = molecular target: c-Jun N-terminal kinase, JNK (Homo sapiens, UniProt P45983+P53779+P45984); test: Inhibition of JNK1/JNK2/JNK3 in human HeLa cells lysate at 50 uM pre incubated for 15 mins followed by ATP acyl phosphate probe addition and measured after 10 mins by LC-MS/MS analysis relative to control; type: subcellular; settings: time 25.0 min
[4] = molecular target: T1, Dual specificity mitogen-activated protein kinase kinase 5 (Homo sapiens) (UniProt Q13163); test: Inhibition of MAP2K5 in human HeLa cells lysate upto 50 uM pre incubated for 15 mins followed by ADP acyl phosphate probe addition and measured after 10 mins by LC-MS/MS analysis; type: subcellular; settings: time 25.0 min
T1 sequence (whole entry): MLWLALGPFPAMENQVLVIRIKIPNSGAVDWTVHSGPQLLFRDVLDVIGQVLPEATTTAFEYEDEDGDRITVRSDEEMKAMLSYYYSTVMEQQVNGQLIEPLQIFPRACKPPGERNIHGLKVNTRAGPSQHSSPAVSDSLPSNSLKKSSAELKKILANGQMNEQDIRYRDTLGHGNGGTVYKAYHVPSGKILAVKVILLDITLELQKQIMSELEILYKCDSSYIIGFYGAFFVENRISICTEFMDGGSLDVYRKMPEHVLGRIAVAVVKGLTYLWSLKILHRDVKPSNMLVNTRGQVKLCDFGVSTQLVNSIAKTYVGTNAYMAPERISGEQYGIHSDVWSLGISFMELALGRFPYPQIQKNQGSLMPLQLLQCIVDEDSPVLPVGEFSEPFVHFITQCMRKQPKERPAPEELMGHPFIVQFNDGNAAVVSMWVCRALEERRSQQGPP

[5] = molecular target: T2, Dual specificity mitogen-activated protein kinase kinase 3 (Homo sapiens) (UniProt P46734); test: Inhibition of MAP2K3 in human HeLa cells lysate at 2 uM pre incubated for 15 mins followed by ATP acyl phosphate probe addition and measured after 10 mins by LC-MS/MS analysis relative to control; type: subcellular; settings: time 25.0 min
T2 sequence (whole entry): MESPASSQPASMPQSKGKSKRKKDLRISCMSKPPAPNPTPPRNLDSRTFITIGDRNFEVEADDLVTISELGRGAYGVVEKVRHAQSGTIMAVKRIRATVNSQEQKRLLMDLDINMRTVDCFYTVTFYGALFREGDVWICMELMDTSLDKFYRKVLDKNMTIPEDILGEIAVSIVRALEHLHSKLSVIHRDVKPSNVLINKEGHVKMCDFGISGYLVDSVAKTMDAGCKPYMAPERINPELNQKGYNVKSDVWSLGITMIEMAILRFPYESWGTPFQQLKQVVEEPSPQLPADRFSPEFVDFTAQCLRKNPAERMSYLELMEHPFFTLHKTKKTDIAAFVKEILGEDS

RPS6KA1/RPS6KA2/RPS6KA3 = RPS6KA1/RPS6KA2/RPS6KA3 (Homo sapiens, UniProt P51812+Q15349+Q15418); test: Inhibition of RSK1/2/3 in human HeLa cells lysate at 2 uM pre incubated for 15 mins followed by ADP acyl phosphate probe addition and measured after 10 mins by LC-MS/MS analysis relative to control; type: subcellular; settings: time 25.0 min
Chain of RPS6KA1/RPS6KA2/RPS6KA3 (P51812 whole entry, looked up): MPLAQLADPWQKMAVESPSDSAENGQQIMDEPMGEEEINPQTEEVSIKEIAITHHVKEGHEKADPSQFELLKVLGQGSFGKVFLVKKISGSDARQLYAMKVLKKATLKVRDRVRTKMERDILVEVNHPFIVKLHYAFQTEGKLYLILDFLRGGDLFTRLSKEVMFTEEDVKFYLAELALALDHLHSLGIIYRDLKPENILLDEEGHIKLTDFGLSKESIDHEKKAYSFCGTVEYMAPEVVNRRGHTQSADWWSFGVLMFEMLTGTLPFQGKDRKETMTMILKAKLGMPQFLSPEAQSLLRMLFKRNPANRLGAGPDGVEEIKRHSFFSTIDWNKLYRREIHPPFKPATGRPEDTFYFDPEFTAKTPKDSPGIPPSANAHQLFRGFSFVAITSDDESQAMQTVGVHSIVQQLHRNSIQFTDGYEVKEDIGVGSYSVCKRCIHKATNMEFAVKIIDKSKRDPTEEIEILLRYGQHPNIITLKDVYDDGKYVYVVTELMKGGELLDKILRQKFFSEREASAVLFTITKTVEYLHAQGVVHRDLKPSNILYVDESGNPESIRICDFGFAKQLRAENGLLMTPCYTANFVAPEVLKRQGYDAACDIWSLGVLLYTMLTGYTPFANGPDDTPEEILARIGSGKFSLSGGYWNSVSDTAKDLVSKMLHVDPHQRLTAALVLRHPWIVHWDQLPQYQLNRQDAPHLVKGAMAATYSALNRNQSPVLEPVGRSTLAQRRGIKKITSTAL
Chain of RPS6KA1/RPS6KA2/RPS6KA3 (Q15349 whole entry, looked up): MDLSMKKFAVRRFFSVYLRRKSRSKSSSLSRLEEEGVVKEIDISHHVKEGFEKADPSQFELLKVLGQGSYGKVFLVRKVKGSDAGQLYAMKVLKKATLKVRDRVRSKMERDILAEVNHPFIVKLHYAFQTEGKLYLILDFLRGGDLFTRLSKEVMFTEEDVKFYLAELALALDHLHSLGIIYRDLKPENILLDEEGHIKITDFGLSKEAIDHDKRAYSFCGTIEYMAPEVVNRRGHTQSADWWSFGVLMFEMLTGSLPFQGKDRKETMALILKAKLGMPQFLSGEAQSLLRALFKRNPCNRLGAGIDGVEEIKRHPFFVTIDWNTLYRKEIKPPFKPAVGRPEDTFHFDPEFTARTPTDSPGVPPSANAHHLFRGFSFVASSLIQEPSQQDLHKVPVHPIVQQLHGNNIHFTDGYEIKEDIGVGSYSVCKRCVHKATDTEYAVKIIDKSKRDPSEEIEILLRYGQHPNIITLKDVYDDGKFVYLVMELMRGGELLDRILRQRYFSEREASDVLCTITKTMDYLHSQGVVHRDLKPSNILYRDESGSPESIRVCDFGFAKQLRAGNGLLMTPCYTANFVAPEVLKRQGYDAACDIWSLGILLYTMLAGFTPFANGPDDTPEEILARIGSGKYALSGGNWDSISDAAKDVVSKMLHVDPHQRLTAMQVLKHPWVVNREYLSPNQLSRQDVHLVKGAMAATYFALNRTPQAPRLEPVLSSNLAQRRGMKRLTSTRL
Chain of RPS6KA1/RPS6KA2/RPS6KA3 (Q15418 whole entry, looked up): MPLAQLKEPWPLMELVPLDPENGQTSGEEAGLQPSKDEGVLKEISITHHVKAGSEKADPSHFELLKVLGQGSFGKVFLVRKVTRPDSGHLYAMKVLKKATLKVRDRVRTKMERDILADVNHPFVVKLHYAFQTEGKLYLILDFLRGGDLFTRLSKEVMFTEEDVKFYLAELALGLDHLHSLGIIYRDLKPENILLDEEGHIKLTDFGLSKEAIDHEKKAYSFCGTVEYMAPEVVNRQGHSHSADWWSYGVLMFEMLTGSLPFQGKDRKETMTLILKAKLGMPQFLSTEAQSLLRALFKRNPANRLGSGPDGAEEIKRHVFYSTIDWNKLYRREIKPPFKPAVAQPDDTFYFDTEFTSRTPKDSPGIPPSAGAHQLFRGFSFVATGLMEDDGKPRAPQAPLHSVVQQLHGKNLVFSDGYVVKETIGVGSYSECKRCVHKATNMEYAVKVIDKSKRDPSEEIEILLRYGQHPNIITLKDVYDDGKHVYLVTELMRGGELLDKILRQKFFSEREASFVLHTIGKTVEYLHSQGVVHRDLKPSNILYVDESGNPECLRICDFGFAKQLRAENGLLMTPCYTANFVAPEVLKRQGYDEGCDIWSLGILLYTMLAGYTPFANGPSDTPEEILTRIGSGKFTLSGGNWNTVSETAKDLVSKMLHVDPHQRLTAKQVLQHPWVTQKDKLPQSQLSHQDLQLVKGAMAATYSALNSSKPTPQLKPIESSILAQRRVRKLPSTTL

[6] = molecular target: Mitogen-activated protein kinase 7 (Mus musculus) (UniProt Q9WVS8); test: Inhibition of BMK1 in mouse MEF cells assessed as increase in p21 protein expression at 5 uM incubated for 16 hrs by Western blot analysis; type: cell-based
Chain of Mitogen-activated protein kinase 7 (Mus musculus) (Q9WVS8 whole entry): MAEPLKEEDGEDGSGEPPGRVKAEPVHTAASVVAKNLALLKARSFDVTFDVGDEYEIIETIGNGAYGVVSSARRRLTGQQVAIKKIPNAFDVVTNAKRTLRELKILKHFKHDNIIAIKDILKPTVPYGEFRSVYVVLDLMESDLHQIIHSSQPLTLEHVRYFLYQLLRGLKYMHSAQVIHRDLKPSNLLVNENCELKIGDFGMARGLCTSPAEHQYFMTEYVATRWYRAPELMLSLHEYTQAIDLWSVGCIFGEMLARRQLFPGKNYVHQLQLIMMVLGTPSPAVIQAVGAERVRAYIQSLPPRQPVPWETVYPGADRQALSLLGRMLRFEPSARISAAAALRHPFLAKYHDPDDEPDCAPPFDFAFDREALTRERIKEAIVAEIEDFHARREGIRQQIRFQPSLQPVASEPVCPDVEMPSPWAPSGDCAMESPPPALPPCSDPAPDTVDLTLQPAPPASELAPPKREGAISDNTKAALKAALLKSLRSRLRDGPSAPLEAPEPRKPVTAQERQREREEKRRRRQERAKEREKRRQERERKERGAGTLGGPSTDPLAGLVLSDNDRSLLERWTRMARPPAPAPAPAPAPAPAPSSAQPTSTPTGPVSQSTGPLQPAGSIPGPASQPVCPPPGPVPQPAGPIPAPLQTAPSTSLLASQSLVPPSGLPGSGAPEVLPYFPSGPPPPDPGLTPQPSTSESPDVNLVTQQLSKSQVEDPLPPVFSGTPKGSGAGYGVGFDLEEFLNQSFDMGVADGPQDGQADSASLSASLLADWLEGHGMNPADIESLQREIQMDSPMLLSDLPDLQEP
Procedure, shortened: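 Pml+/+ or Pml−/− MEFs treated ±5 μM inhibitor for 16 h. Lysates western blotted for p21, quantified by densitometry and normalized to GAPDH, relative to untreated Pml+/+ MEF set as 1. n = 3, ±SEM.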

Ephrin type-A receptor 2 = Ephrin type-A receptor 2 (Homo sapiens, UniProt P29317); test: Inhibition of EphA2 in human HeLa cells lysate at 10 uM pre incubated for 15 mins followed by ATP acyl phosphate probe addition and measured after 10 mins by LC-MS/MS analysis relative to control; type: subcellular; settings: time 25.0 min
Chain of Ephrin type-A receptor 2 (P29317 whole entry): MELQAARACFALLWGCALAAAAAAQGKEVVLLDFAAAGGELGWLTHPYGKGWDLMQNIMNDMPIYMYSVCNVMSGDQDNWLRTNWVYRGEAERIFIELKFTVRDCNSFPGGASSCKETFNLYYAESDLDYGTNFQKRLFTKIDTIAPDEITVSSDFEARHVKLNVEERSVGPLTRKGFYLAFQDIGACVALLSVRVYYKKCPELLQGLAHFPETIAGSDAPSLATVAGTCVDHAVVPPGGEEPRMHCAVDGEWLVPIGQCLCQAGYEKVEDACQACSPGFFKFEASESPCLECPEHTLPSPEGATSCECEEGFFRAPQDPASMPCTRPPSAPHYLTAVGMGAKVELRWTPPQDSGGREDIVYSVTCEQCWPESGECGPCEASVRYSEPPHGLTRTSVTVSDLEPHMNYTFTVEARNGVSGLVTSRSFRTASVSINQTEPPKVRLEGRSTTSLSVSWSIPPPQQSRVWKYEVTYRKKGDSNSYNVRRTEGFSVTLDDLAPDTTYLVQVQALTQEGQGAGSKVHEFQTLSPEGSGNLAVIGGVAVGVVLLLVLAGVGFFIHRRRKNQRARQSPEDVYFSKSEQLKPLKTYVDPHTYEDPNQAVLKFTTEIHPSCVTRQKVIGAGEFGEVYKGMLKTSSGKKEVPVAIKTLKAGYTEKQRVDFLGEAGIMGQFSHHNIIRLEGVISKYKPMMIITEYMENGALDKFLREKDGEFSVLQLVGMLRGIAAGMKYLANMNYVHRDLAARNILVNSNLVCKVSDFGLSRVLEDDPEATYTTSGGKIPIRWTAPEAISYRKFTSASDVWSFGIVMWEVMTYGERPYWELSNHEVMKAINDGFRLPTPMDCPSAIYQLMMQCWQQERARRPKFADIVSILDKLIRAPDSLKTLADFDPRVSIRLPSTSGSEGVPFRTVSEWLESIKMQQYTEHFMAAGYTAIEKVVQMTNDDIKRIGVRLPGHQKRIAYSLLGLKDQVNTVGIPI

HeLa = test: Antiproliferative activity against human HeLa cells assessed as reduction in cell viability at 5 uM after 48 hrs by MTT assay; type: functional, cell-based
Procedure, shortened: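 HeLa cells were infected with empty adenovirus or adenovirus encoding dominant-negative BMK1(AEF). After 24 hr they were treated with or without 5 μM drug for 48 hr and read by MTT. % growth inhibition = (1 − MTT of group / MTT of Ad-EV-only cells) × 100. n = 3.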

[7] = molecular target: Serine/threonine-protein kinase PLK1 (Homo sapiens, UniProt P53350); test: Inhibition of PLK1 splice variant in human HeLa cells lysate at 50 uM pre incubated for 15 mins followed by ADP acyl phosphate probe addition and measured after 10 mins by LC-MS/MS analysis relative to control; type: subcellular; settings: time 25.0 min
[8] = molecular target: T3, Mitogen-activated protein kinase kinase kinase 7 (Homo sapiens) (UniProt O43318); test: Inhibition of TAK1 in human HeLa cells lysate at 2 uM pre incubated for 15 mins followed by ATP acyl phosphate probe addition and measured after 10 mins by LC-MS/MS analysis relative to control; type: subcellular; settings: time 25.0 min
T3 sequence (whole entry): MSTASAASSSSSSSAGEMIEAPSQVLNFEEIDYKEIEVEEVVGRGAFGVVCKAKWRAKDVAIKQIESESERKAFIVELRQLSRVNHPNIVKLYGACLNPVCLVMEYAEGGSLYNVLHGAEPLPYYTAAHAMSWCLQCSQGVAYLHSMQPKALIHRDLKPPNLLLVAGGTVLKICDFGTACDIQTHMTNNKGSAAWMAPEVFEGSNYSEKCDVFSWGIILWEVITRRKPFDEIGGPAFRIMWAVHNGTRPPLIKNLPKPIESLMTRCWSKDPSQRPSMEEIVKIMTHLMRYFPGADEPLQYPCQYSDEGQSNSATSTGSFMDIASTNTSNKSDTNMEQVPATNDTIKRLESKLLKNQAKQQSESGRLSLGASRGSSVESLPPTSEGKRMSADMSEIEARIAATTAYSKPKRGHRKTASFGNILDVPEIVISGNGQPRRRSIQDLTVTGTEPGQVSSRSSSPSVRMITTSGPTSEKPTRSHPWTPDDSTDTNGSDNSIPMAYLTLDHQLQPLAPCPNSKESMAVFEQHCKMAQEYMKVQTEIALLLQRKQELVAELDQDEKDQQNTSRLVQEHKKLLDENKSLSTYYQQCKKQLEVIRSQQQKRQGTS

[9] = molecular target: Mitogen-activated protein kinase 14 (Homo sapiens, UniProt Q16539); test: Inhibition of P38alpha interaction site in human HeLa cells lysate at 10 uM pre incubated for 15 mins followed by ATP acyl phosphate probe addition and measured after 10 mins by LC-MS/MS analysis relative to control; type: subcellular; settings: time 25.0 min
Chain of Mitogen-activated protein kinase 14 (Q16539 whole entry): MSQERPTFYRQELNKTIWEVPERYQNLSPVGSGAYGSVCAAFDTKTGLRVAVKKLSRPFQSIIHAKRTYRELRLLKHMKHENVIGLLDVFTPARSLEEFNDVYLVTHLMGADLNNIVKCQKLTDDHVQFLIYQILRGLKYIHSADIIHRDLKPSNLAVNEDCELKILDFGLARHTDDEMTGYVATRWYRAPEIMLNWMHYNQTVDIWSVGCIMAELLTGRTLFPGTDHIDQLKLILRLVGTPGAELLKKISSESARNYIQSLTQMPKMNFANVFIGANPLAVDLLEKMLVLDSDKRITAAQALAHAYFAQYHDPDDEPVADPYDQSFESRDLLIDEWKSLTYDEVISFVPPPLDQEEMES

[10] = molecular target: Dual specificity mitogen-activated protein kinase kinase 5 (Homo sapiens, UniProt Q13163); test: Inhibition of MAP2K5 in human HeLa cells lysate pre incubated for 15 mins followed by ADP acyl phosphate probe addition and measured after 10 mins by LC-MS/MS analysis; type: subcellular

CCOc1cc(N2CCC(O)CC2)ccc1Nc1ncc2c(n1)N(C)c1ccccc1C(=O)N2C
IC50 [1]: > 50 µM | IC50 [2]: > 50 µM | inhibition [3]: -0.6% | inhibition [4]: inactive | inhibition [5]: 13.5% | inhibition (RPS6KA1/RPS6KA2/RPS6KA3): 9.4% | inhibition [6]: Active | inhibition (Ephrin type-A receptor 2): -3.9% | Activity (HeLa): Active | inhibition [7]: 13.3% | inhibition [8]: -4.8% | inhibition [9]: 17.4% | IC50 [10]: > 50 µM
